Assay results: PMC10915797 (Molecular Pharmaceutics, 2024)

Assays:
[1] = biological target: recombinant human PD-L1 protein (Homo sapiens, UniProt Q9NZQ7); assay: SPR binding affinity; details: read-out: Kd (dissociation rate constant)
In short: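 SPR on a CM5 chip at 25 °C. Recombinant human PD-L1 immobilised; surface blocked at pH 8.5. Peptide in HEPES-buffered saline (pH 7.2–7.4, 0.005% P20) at seven concentrations, 1.5625–100 nM, injected at 10 μL/min: 120 s association, 360 s dissociation. Regenerated with glycine pH 2.0 for 15 s. Blank-subtracted sensorgrams fitted to give the dissociation rate constant.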

[2] = biological target: recombinant murine PD-L1 protein (Mus musculus, UniProt Q9EP73); assay: SPR binding affinity; details: read-out: Kd (dissociation rate constant)
U87MG cells = assay: Blocking of tracer cell binding by PD-L1 antibodies; type: cell-based, human; details: U87MG cells pre-incubated with 50 nM antibody, 4 °C, 30 min, then tracer 30 min
In short: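 U87MG cells (1 × 10^6 per sample, n = 3) pre-incubated with PBS or 50 nM PD-L1 monoclonal antibody, 4 °C, 30 min, then given 0.1 μCi Al[18F]F-NOTA-PCP1 at 4 °C for 30 min. Washed three times with PBS–0.1% Tween-20. Bound radioactivity gamma-counted and expressed as %ID. Compared with PBS-treated cells by unpaired two-tailed t test.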

U87MG tumors = assay: Micro-PET/CT target engagement of PD-L1 antibodies; type: in vivo, BALB/c nude mice; details: U87MG model
In short: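 Female BALB/c nude mice (6–8 weeks, 18.0–23.0 g) carried subcutaneous right-flank U87MG xenografts (6 × 10^6 cells) grown to 100–300 mm3. Atezolizumab given at 0.05–20 mg/kg (n = 3). Imaged 24 or 120 h later: 6.0 ± 0.91 MBq tracer via tail vein, micro-PET/CT at 2 h post-injection under 1.5–2% isoflurane. 3D-OSEM/OP-MAP reconstruction with attenuation correction; manual tumour ROIs; uptake as %ID/cc.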

Chain of recombinant human PD-L1 protein (Q9NZQ7 19-290): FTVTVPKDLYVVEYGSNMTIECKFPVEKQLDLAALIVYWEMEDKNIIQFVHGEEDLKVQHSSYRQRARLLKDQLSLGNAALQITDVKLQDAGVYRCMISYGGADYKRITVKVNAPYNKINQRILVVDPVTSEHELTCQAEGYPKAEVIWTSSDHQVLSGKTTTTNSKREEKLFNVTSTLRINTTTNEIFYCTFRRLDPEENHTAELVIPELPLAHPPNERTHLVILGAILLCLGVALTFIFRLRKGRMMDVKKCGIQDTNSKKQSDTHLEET
Chain of recombinant murine PD-L1 protein (Q9EP73 19-290): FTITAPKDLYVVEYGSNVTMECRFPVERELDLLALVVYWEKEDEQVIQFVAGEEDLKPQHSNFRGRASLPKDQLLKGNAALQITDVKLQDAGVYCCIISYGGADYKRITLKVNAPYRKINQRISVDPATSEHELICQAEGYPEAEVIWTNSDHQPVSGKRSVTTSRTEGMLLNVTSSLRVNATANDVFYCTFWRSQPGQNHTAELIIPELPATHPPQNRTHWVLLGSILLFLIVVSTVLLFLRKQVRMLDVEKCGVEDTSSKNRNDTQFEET

CCCC[C@H]1C(=O)N(C)[C@@H](CCCC)C(=O)N[C@@H](CCCNC(=O)CCOCCOCCOCCNC(=O)CN2CCN(CC(=O)O)CCN(CC(=O)O)CC2)C(=O)N[C@H](C(=O)NCC(N)=O)CSCC(=O)N[C@@H](Cc2ccc(O)cc2)C(=O)N(C)[C@@H](C)C(=O)N[C@@H](CC(N)=O)C(=O)N2CCC[C@H]2C(=O)N[C@@H](Cc2c[nH]cn2)C(=O)N[C@@H](CC(C)C)C(=O)N2C[C@H](O)C[C@H]2C(=O)N[C@@H](Cc2c[nH]c3ccccc23)C(=O)N[C@@H](CO)C(=O)N[C@@H](Cc2cn(C)c3ccccc23)C(=O)N1C [NOTA-PCP1]
koff [1]: 0.000593 s⁻¹ | koff [2]: 0.52 s⁻¹

AtzMab: anti-PD-L1 monoclonal antibody
Al[^18F]F-NOTA-PCP1 cell uptake after antibody treatment (U87MG cells): 1.26 ± 0.05 %ID | tumor Al[^18F]F-NOTA-PCP1 uptake on PET/CT after antibody (U87MG tumors; AtzMab 0.05 mg/kg, at 120h, n = 3 (Figure 6B)): 11.64 ± 1.13 %ID/cc | tumor Al[^18F]F-NOTA-PCP1 uptake on PET/CT after antibody (U87MG tumors; AtzMab 0.5 mg/kg, at 120h, n = 3 (Figure 6B)): 6.17 ± 0.35 %ID/cc | tumor Al[^18F]F-NOTA-PCP1 uptake on PET/CT after antibody (U87MG tumors; AtzMab 5 mg/kg, 24 h, n = 3 (Figure 7B)): 2.16 ± 0.20 %ID/cc | tumor Al[^18F]F-NOTA-PCP1 uptake on PET/CT after antibody (U87MG tumors; AtzMab 5 mg/kg, 120 h, n = 3 (Figure 7B)): 6.91 ± 0.18 %ID/cc | tumor Al[^18F]F-NOTA-PCP1 uptake on PET/CT after antibody (U87MG tumors; AtzMab 20 mg/kg, 24 h, n = 3 (Figure 7B)): 2.19 ± 0.13 %ID/cc | tumor Al[^18F]F-NOTA-PCP1 uptake on PET/CT after antibody (U87MG tumors; AtzMab 20 mg/kg, 120 h, n = 3 (Figure 7B)): 2.29 ± 0.04 %ID/cc | tumor Al[^18F]F-NOTA-PCP1 uptake on PET/CT after antibody (U87MG tumors; AtzMab 20 mg/kg, at 120h, n = 3 (Figure 6B)): 2.02 ± 0.14 %ID/cc

AveMab: anti-PD-L1 monoclonal antibody
Al[^18F]F-NOTA-PCP1 cell uptake after antibody treatment (U87MG cells): 1.40 ± 0.05 %ID

DurMab: anti-PD-L1 monoclonal antibody
Al[^18F]F-NOTA-PCP1 cell uptake after antibody treatment (U87MG cells): 1.34 ± 0.09 %ID
